Source: PubChem BioAssay
Hits are enriched below; roughly 1.8% of the tested compounds scored in any of these assays.
core dimer inh: blocks dimerization of HCV core protein; TR-FRET GST/Flag-core106 dimerization, 1536-well; inhibition, % at 5 µM; actives 0.33% (n = 300,000);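 active = inhibition above the mean of all tested compounds plus 3 SD, set per screening campaign, cut at about 45% in these data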
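System: GST/Flag-tagged HCV core106 proteins. Incubation: compound-protein-antibody incubation 4 h at 22.5 °C. Technique: HTRF with 340 nm excitation, 617/671 nm emission. Medium: KF-containing HEPES buffer, pH 7.45, DTT, CHAPS, BSA. Read-out: inhibition (%) from 671 over 617 nm ratio. Also added: Eu(K)-anti-GST 90 ng/mL plus XL665-anti-Flag 1 µg/mL.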
UHRF1 binding: UHRF1 methyl-DNA binding inhibition. Q96T88. AID 687016. inhibition, % at 4.4 µM. actives 0.75% (n = 370,000). UHRF1 binding to methylated oligo, TR-FRET;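 note: UHRF1 SRA domain binding a hemimethylated CpG hairpin DNA probe; 0% = median of test compound wells and 100% = reference inhibitor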
MBD2 inh: blocks human MBD2 binding to methylated DNA; inhibition, % at 4.4 µM; TR-FRET, MBD2 binding to methylated oligonucleotide; actives 0.31% (n = 370,000); AID 686964; in the data active = inhibition above about 13%
Target sequence (Q9UBB5 whole entry, looked up): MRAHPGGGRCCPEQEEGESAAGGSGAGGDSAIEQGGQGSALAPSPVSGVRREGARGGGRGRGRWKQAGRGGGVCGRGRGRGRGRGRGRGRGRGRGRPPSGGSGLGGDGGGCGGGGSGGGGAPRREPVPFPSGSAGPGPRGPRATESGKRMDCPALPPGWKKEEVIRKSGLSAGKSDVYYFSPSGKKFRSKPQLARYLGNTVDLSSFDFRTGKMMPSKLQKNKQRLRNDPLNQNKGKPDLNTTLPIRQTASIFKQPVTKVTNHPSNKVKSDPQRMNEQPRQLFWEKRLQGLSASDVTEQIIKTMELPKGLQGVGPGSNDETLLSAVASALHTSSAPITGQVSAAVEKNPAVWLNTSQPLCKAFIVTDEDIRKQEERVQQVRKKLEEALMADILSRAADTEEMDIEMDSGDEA
LEDGF integ inh: blocks HIV-1 LEDGF/p75-dependent DNA integration; TR-FRET IN-LEDGF/p75 DNA integration, Eu/Cy5; inhibition, % at 3.7 µM; actives 0.64% (n = 370,000);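 active = inhibition above the screen-wide mean plus 3 SD, cut at about 13% in these data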;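 note: signal is the Cy5 over europium emission ratio at 671 and 618 nm; 0% = plate median of compound wells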
TDP2 inh: blocks human TDP2 phosphodiesterase activity; O95551; recombinant TDP2, T5PNP hydrolysis, p-nitrophenol absorbance 415 nm; inhibition, % at 12.8 µM; actives 0.34% (n = 370,000); AID 720702;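 active = inhibition above the mean of all tested compounds plus 3 SD, set per campaign, cut at about 25% in these data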;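 note: 0% = DMSO with enzyme and 100% = buffer with substrate but no TDP2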
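System – recombinant human TDP2 · Amount – 120 nM TDP2 per well · Buffer or medium – Mg2+-containing Tris-HCl buffer, pH 7.5 · Reagent – T5PNP substrate, 5 mM · Dosing – 12.8 µM single point, 1% DMSO · Incubation – 2 h at 37 °C · Measured by – epi absorbance · Read-out basis – percent inhibition · Benchmarks – high control without enzyme, low control DMSO plus TDP2 · Repeats – singlicate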
UHRF1 ctr MBD2: counter-screen for MBD2 inhibitors: human UHRF1 methylated DNA binding inhibitors; actives 25% (n = 1,000); UHRF1 binding to methylated oligonucleotide, TR-FRET; shares compounds with MBD2 inh; inhibition, % at 4.4 µM;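 note: UHRF1 SRA domain binding a labeled hemimethylated CpG hairpin DNA; 0% = vehicle only and 100% = reference inhibitor with vehicle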
MBD2 confirm: confirmation of human MBD2-DBD methylated oligonucleotide binding inhibitors | TR-FRET MBD2-DBD binding to methylated oligonucleotide | actives 26% (n = 1,000) | shares compounds with MBD2 inh | inhibition, % at 4.4 µM; in the data active = inhibition above about 14%
An asterisk follows results filed as active; / = no result shown. Cut-off read from the data, not from the text of the source, unless noted: active = inhibition above about 21%; inactive = the rest.

SMILES | core dimer inh | UHRF1 binding | MBD2 inh | LEDGF integ inh | TDP2 inh | others
COc1cccc(-c2ccc3c(c2)C2c4cnnn4-c4ccccc4C(=O)N2CC3)c1 (centres undefined) | / | -1 | 2 | -3 | -5
Cc1ccc(CNCCc2ccccc2F)cc1 | 2 | 25* | 10 | 2 | -7
COc1ccc(/C=C2/C(=O)NC(=O)N(Cc3ccco3)C2=O)cc1 | 40 | / | / | / | /
COC(=O)CC1(CC(=O)OC)C(=O)N(c2ccccc2)C(=O)N(c2ccccc2)C1=O | 7 | 0 | 55* | 1 | 11 | UHRF1 ctr MBD2=2;MBD2 confirm=1
CC(C)C(C(=O)NC(C)(C)C)N1C(=O)CN=C(c2ccccc2)c2ccccc21 (centres undefined) | / | 0 | -1 | -5 | -4
O=C(NCCN1CCC2(CC1)C(=O)NCN2c1ccccc1)c1ccc(F)cc1 | / | -2 | -5 | 0 | 12
O=C1C(=O)c2cccc3cccc1c23 | -11 | -18 | -6 | 4 | 6
O=C(CNCc1c(F)cccc1F)N1CCC2(CC1)OCCO2 | / | -1 | 3 | 7 | -4
CN1C(=O)C(c2ccc([N+](=O)[O-])cc2[N+](=O)[O-])C(=O)N(C)C1=O | -4 | 21* | -1 | -2 | -6
COc1ccc(-c2n(-c3ccccn3)c3ccccc3[n+]2-c2ccccn2)cc1 | / | 31* | 46* | 1 | -8 | UHRF1 ctr MBD2=74*;MBD2 confirm=88*
CC(NC(=O)OCc1ccccc1)[P+](=O)O (centres undefined) | / | 2 | 6 | 0 | -6
Cc1ccc(/C=C2\C(=O)NC(=S)N(c3cccc(F)c3)C2=O)o1 | 18 | 3 | 6 | 4 | 13
COc1ccc(OC)c(N2C(=O)/C(=C/c3ccco3)C(=O)NC2=S)c1 | 83* | / | / | / | /
CC(C)C[C@H]1N=C(c2ccccc2)c2ccccc2N(CC(=O)NC(C)(C)C)C1=O | / | -4 | 3 | -4 | 7
CN1C(=O)/C(=C/c2ccc(Cl)s2)C(=O)NC1=S | -4 | -2 | -7 | 1 | 20
Cn1cccc1/C=C1\C(=O)NC(=O)N(Cc2ccco2)C1=O | / | 63* | 20* | 65* | 12 | UHRF1 ctr MBD2=30*;MBD2 confirm=14*
CN1C(=O)/C(=C/C=C/c2ccco2)C(=O)NC1=S | 18 | 72* | 23* | 60* | 11 | UHRF1 ctr MBD2=62*;MBD2 confirm=22*
COc1cc2c(ccc3c4cc(OC)c(OC)cc4c[n+](C)c23)cc1O | / | 24* | 88* | 1 | -1 | UHRF1 ctr MBD2=56*;MBD2 confirm=100*
CN1C2CCC1C(C(=O)Oc1ccccc1)C(c1ccc(Cl)cc1)C2 (centres undefined) | / | -3 | -3 | 0 | 5
CN(C)Cc1c[nH]c2cc([N+](=O)[O-])ccc12 | / | -3 | 19* | 0 | -2 | UHRF1 ctr MBD2=-1;MBD2 confirm=-1
CCN(C(=O)COC(=O)c1cn(C)c2ccccc12)c1ccc(F)cc1 | / | 22* | 6 | 7 | 7
O=C1NC(=O)N(Cc2ccccc2)C(=O)/C1=C\C=C\c1ccco1 | 15 | 28* | 0 | 2 | -20
CN1CC[C@@H]2CN[C@H](c3ccccc3)C[C@@H]21 | / | -2 | -1 | 6 | -3
Nc1c(C(=O)NCC2CCCO2)c2nc3ccccc3nc2n1Cc1ccco1 (centres undefined) | 4 | -1 | 17* | 0 | -6 | UHRF1 ctr MBD2=3;MBD2 confirm=-2
CN(C(=O)Oc1ccc(Cl)c2cccnc12)c1ccccc1 | 3 | 21* | 7 | 2 | 0
Clc1cc(Cl)cc(CN2Cc3ccccc3-n3nncc3C2)c1 | / | 0 | -1 | 2 | -6
